Data: ChEMBL document CHEMBL1157401, “Anticancer activity of isoobtusilactone A from Cinnamomum kotoense: involvement of apoptosis, cell-cycle dysregulation, mitochondria regulation, and reactive oxygen species” (J Nat Prod, 2008)
pIC50: −log10 of the molar value. Calls of active or inactive are those of the source. The rule behind the calls is not given here.

What was measured:
A549 [1] = assay: Reversal of inhibition of invasion in human A549 cells at 10 uM in presence of N-acetyl-l-cysteine; format: functional, cell-based
Procedure, shortened: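 Transwell migration with 8 µm inserts, or Matrigel-coated inserts for invasion: 5 × 10^4 A549 cells in serum-free medium placed in the upper chamber over medium with 10% FBS, 24 h at 37 °C, 5% CO2. Migrated cells stained, dye extracted and read at 560 nm. Reported as percent of control; compound tested at 1 and 10 µM, with NAC pretreatment in reversal tests.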

A549 [2] = assay: Cell cycle arrest in human A549 cells assessed as accumulation at G2/M phase at 50 uM after 72 hrs; format: functional
Procedure, shortened: (§1)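 Flow cytometry of cell cycle: A549 (5 × 10^5 per 60 mm dish) treated next day with 50 or 100 µM for 24, 48 or 72 h. Adherent and floating cells pooled, fixed in PBS-MeOH 1:2 at 4 °C for at least 18 h, then stained 30 min in the dark with PI 50 µg/mL plus RNase A 50 µg/mL. Sub-G1 taken as the subdiploid fraction; at least three runs.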

A549 [3] = assay: Induction of p27kip1 level in human A549 cells at 100 uM after 18 hrs by ELISA; format: functional, cell-based
Procedure, shortened: (§2)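 p53, p21/WAF1 and p27kip1 in A549 lysates by sandwich ELISA after 1, 10 or 100 µM for 6-24 h. Lysate incubated 2 h for p53 and p27kip1, 1 h for p21, at room temperature. HRP-streptavidin and TMB used, absorbance read at 450 nm, values from standard curves. Three experiments, mean ± SE.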

A549 [4] = assay: Induction of apoptosis in human A549 cells assessed as PARP cleavage at 100 uM; format: functional, cell-based
A549 [5] = assay: Cell cycle arrest in human A549 cells assessed as accumulation at S phase at 100 uM after 48 hrs; format: functional; procedure, shortened: as §1
A549 [6] = assay: Cell cycle arrest in human A549 cells assessed as accumulation at S phase at 50 uM after 24 hrs; format: functional; procedure, shortened: as §1
A549 [7] = assay: Induction of apoptosis in human A549 cells assessed as DNA fragmentation after 12 hrs; format: functional, cell-based
Procedure, shortened: (§3)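 Apoptosis by cytoplasmic mono- and oligonucleosomes (nucleosome ELISA): A549 cells given 1, 10 or 100 µM for 6, 12, 18 or 24 h and lysed, then lysate assayed photometrically. Expressed relative to control; three experiments, mean ± SE, ANOVA with Dunnett's test.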

A549 [8] = assay: Induction of apoptosis in human A549 cells assessed as caspase 9 activation at 100 uM; format: functional, cell-based
Procedure, shortened: (§4)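 Caspase-9 and caspase-3 activity: A549 cells given 100 µM for 6-24 h and lysed on ice 1 h. 80 µg lysate incubated with substrate at pH 7.2, 37 °C, 1 h in the dark. Caspase-9 read colorimetrically at 405 nm and caspase-3 with AFC substrate, ex 400 / em 520 nm. Reported as percent change versus the 0 h group.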

A549 [9] = assay: Induction of apoptosis in human A549 cells assessed as apoptotic nucleosome at 1 uM after 24 hrs; format: functional; procedure, shortened: as §3
A549 [10] = assay: Cell cycle arrest in human A549 cells assessed as accumulation at S phase at 50 uM after 72 hrs; format: functional; procedure, shortened: as §1
A549 [11] = assay: Cell cycle arrest in human A549 cells assessed as accumulation at S phase at 100 uM after 24 hrs; format: functional; procedure, shortened: as §1
A549 [12] = assay: Cell cycle arrest in human A549 cells assessed as accumulation at G1 phase at 100 uM after 24 hrs; format: functional; procedure, shortened: as §1
A549 [13] = assay: Cell cycle arrest in human A549 cells assessed as accumulation at G1 phase at 50 uM after 24 hrs; format: functional; procedure, shortened: as §1
A549 [14] = assay: Induction of apoptosis in human A549 cells assessed as caspase 3 activation at 100 uM; format: functional, cell-based; procedure, shortened: as §4
A549 [15] = assay: Induction of p21/WAF1 protein level in human A549 cells at 100 uM after 18 hrs by ELISA; format: functional, cell-based; procedure, shortened: as §2
A549 [16] = assay: Induction of apoptosis in human A549 cells assessed as apoptotic nucleosome at 100 uM after 6 hrs; format: functional; procedure, shortened: as §3
A549 [17] = assay: Cell cycle arrest in human A549 cells assessed as accumulation at G1 phase at 50 uM after 72 hrs; format: functional; procedure, shortened: as §1
A549 [18] = assay: Cell cycle arrest in human A549 cells assessed as accumulation at subG1 phase at 100 uM after 24 hrs; format: functional; procedure, shortened: as §1
A549 [19] = assay: Cell cycle arrest in human A549 cells assessed as accumulation at G2/M phase at 50 uM after 48 hrs; format: functional; procedure, shortened: as §1
A549 [20] = assay: Cell cycle arrest in human A549 cells assessed as accumulation at G2/M phase at 100 uM after 72 hrs; format: functional; procedure, shortened: as §1
A549 [21] = assay: Cell cycle arrest in human A549 cells assessed as accumulation at G1 phase at 100 uM after 72 hrs; format: functional; procedure, shortened: as §1
A549 [22] = assay: Induction of apoptosis in human A549 cells assessed as apoptotic nucleosome at 1 uM after 6 hrs; format: functional; procedure, shortened: as §3
A549 [23] = assay: Cytotoxicity against human A549 cells after 48 hrs by TB dye exclusion assay; format: functional, cell-based; settings: A549, 48 h
A549 [24] = assay: Cytotoxicity against human A549 cells after 72 hrs by MTT assay; format: functional, cell-based; settings: A549, 72 h
A549 [25] = assay: Cytotoxicity against human A549 cells after 48 hrs by MTT assay; format: functional, cell-based; settings: A549, 48 h
A549 [26] = assay: Cell cycle arrest in human A549 cells assessed as accumulation at G2/M phase at 100 uM after 48 hrs; format: functional; procedure, shortened: as §1
A549 [27] = assay: Cell cycle arrest in human A549 cells assessed as accumulation at G1 phase at 50 uM after 48 hrs; format: functional; procedure, shortened: as §1

In the case of C=C1OC(=O)/C(=C/CCCCCCCCCCCCC)[C@@H]1O [ISOOBTUSILACTONE A], the Activity (A549 [1]) was “Active”, the Activity (A549 [2]) was 13.64% and the Activity (A549 [3]) was “Active”. For the same compound, the Activity (A549 [4]) was “Active”, the Activity (A549 [5]) was 41.33% and the Activity (A549 [6]) was 30.81%. The Activity (A549 [7]) was “Active”, the Activity (A549 [8]) was “Active” and the Activity (A549 [9]) was 16. For the same compound, the Activity (A549 [10]) was 47.74%, the Activity (A549 [11]) was 38.95% and the Activity (A549 [12]) was 42.88%. The Activity (A549 [13]) was 51.93%, the Activity (A549 [14]) was “Active” and the Activity (A549 [15]) was “Active”. For the same compound, the Activity (A549 [16]) was 4.5, the Activity (A549 [17]) was 38.62% and the Activity (A549 [18]) was 25.63%. The Activity (A549 [19]) was 15.91%, the Activity (A549 [20]) was 42.03% and the Activity (A549 [21]) was 41.73%. For the same compound, the Activity (A549 [22]) was 3.5, the pIC50 (A549 [23]) was 6.05 and the pIC50 (A549 [24]) was 5.99. The pIC50 (A549 [25]) was 5.71, the Activity (A549 [26]) was 15.59% and the Activity (A549 [27]) was 37.37%.
